Test system: U2OS
Test: Multiplex assay against U2OS
Type: toxicity, cell-based
Conditions: human
Method in brief: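 Compound was added to live cells that had been stained at seeding with Hoechst33342, BioTracker Green Microtubule Cytoskeleton Dye, MitoTracker Red and Annexin V Alexa Fluor 680, and imaging followed on a CQ1 microscope at 37°C and 5% CO2. CellPathfinder machine-learning gating divided cells into Hoechst high-intensity objects or normal cells, normal cells into healthy, pyknosed or fragmented nuclei, and pyknosed cells into mitotic or apoptotic. Tubulin, mitochondrial-mass and membrane-permeability phenotypes are per cents of healthy-nucleus cells.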

[1] = 12 h, 1 µM, compound concentration 1 uM, replicate 1
[2] = 12 h, 1 µM, compound concentration 1 uM, replicate 2
[3] = 12 h, 10 µM, compound concentration 10 uM, replicate 1
[4] = 12 h, 10 µM, compound concentration 10 uM, replicate 2
[5] = 24 h, 1 µM, compound concentration 1 uM, replicate 1
[6] = 24 h, 1 µM, compound concentration 1 uM, replicate 2
[7] = 24 h, 10 µM, compound concentration 10 uM, replicate 1
[8] = 24 h, 10 µM, compound concentration 10 uM, replicate 2
[9] = 48 h, 1 µM, compound concentration 1 uM, replicate 1
[10] = 48 h, 1 µM, compound concentration 1 uM, replicate 2
[11] = 48 h, 10 µM, compound concentration 10 uM, replicate 1
[12] = 48 h, 10 µM, compound concentration 10 uM, replicate 2

`C[C@@H](NCCCc1cccc(C(F)(F)F)c1)c1cccc2ccccc12.Cl` [CINACALCET HYDROCHLORIDE] was tested, and the “Population Fragmented Nuclei (%)” value [1] was 6%, the “Population Healthy Nuclei (%)” value [1] was 79% and the “Population Hoechst High Intensity Objects (%)” value [1] was 5%. The “Population Membrane Permeable-Phenotype (%)” value [1] was 4%, the “Population Mitochondria Different-Phenotype (%)” value [1] was 30% and the “Population Normal (%)” value [1] was 94%. For the same compound, the “Population Pyknosed Nuclei (%)” value [1] was 13%, the “Population Tubulin-Different-Phenotype (%)” value [1] was 40% and the “Total Cell Count” value [1] was 184. The “Population Apoptotic (%)” value [2] was 33%, the “Population Fragmented Nuclei (%)” value [2] was 10% and the “Population Healthy Nuclei (%)” value [2] was 76%. The “Population Hoechst High Intensity Objects (%)” value [2] was 9%, the “Population Membrane Permeable-Phenotype (%)” value [2] was 11% and the “Population Mitochondria Different-Phenotype (%)” value [2] was 22%. The “Population Mitotic Cells (%)” value [2] was 66%, the “Population Normal (%)” value [2] was 90% and the “Population Pyknosed Nuclei (%)” value [2] was 12%. The “Population Tubulin-Different-Phenotype (%)” value [2] was 36%, the “Total Cell Count” value [2] was 52 and the “Population Apoptotic (%)” value [3] was 41%. The “Population Fragmented Nuclei (%)” value [3] was 14%, the “Population Healthy Nuclei (%)” value [3] was 60% and the “Population Hoechst High Intensity Objects (%)” value [3] was 9%. For the same compound, the “Population Membrane Permeable-Phenotype (%)” value [3] was 22%, the “Population Mitotic Cells (%)” value [3] was 58% and the “Population Normal (%)” value [3] was 90%. For the same compound, the “Population Pyknosed Nuclei (%)” value [3] was 24%, the “Population Tubulin-Different-Phenotype (%)” value [3] was 98% and the “Total Cell Count” value [3] was 155. For the same compound, the “Population Apoptotic (%)” value [4] was 88%, the “Population Fragmented Nuclei (%)” value [4] was 20% and the “Population Healthy Nuclei (%)” value [4] was 23%. For the same compound, the “Population Hoechst High Intensity Objects (%)” value [4] was 7%, the “Population Membrane Permeable-Phenotype (%)” value [4] was 33% and the “Population Mitochondria Different-Phenotype (%)” value [4] was 93%. The “Population Mitotic Cells (%)” value [4] was 11%, the “Population Normal (%)” value [4] was 92% and the “Population Pyknosed Nuclei (%)” value [4] was 55%. For the same compound, the “Population Tubulin-Different-Phenotype (%)” value [4] was 93%, the “Total Cell Count” value [4] was 68 and the “Population Apoptotic (%)” value [5] was 29%. For the same compound, the “Population Fragmented Nuclei (%)” value [5] was 5%, the “Population Healthy Nuclei (%)” value [5] was 82% and the “Population Hoechst High Intensity Objects (%)” value [5] was 3%. The “Population Membrane Permeable-Phenotype (%)” value [5] was 4%, the “Population Mitochondria Different-Phenotype (%)” value [5] was 20% and the “Population Mitotic Cells (%)” value [5] was 70%. The “Population Normal (%)” value [5] was 96%, the “Population Pyknosed Nuclei (%)” value [5] was 12% and the “Population Tubulin-Different-Phenotype (%)” value [5] was 20%. For the same compound, the “Total Cell Count” value [5] was 205, the “Population Apoptotic (%)” value [6] was 36% and the “Population Fragmented Nuclei (%)” value [6] was 8%. For the same compound, the “Population Healthy Nuclei (%)” value [6] was 69%, the “Population Hoechst High Intensity Objects (%)” value [6] was 7% and the “Population Membrane Permeable-Phenotype (%)” value [6] was 5%. For the same compound, the “Population Mitochondria Different-Phenotype (%)” value [6] was 26%, the “Population Mitotic Cells (%)” value [6] was 63% and the “Population Normal (%)” value [6] was 92%. For the same compound, the “Population Pyknosed Nuclei (%)” value [6] was 22%, the “Population Tubulin-Different-Phenotype (%)” value [6] was 17% and the “Total Cell Count” value [6] was 53. The “Population Apoptotic (%)” value [7] was 72%, the “Population Fragmented Nuclei (%)” value [7] was 14% and the “Population Healthy Nuclei (%)” value [7] was 51%. For the same compound, the “Population Hoechst High Intensity Objects (%)” value [7] was 6%, the “Population Membrane Permeable-Phenotype (%)” value [7] was 46% and the “Population Mitochondria Different-Phenotype (%)” value [7] was 97%. For the same compound, the “Population Mitotic Cells (%)” value [7] was 28%, the “Population Normal (%)” value [7] was 93% and the “Population Pyknosed Nuclei (%)” value [7] was 34%. The “Population Tubulin-Different-Phenotype (%)” value [7] was 100%, the “Total Cell Count” value [7] was 157 and the “Population Apoptotic (%)” value [8] was 92%. For the same compound, the “Population Fragmented Nuclei (%)” value [8] was 15%, the “Population Healthy Nuclei (%)” value [8] was 32% and the “Population Hoechst High Intensity Objects (%)” value [8] was 24%. The “Population Membrane Permeable-Phenotype (%)” value [8] was 52%, the “Population Mitochondria Different-Phenotype (%)” value [8] was 88% and the “Population Mitotic Cells (%)” value [8] was 7%. For the same compound, the “Population Normal (%)” value [8] was 75%, the “Population Pyknosed Nuclei (%)” value [8] was 51% and the “Population Tubulin-Different-Phenotype (%)” value [8] was 82%. The “Total Cell Count” value [8] was 69, the “Population Apoptotic (%)” value [9] was 38% and the “Population Fragmented Nuclei (%)” value [9] was 8%. The “Population Healthy Nuclei (%)” value [9] was 80%, the “Population Hoechst High Intensity Objects (%)” value [9] was 2% and the “Population Membrane Permeable-Phenotype (%)” value [9] was 3%. For the same compound, the “Population Mitochondria Different-Phenotype (%)” value [9] was 11%, the “Population Mitotic Cells (%)” value [9] was 61% and the “Population Normal (%)” value [9] was 97%. The “Population Pyknosed Nuclei (%)” value [9] was 11%, the “Population Tubulin-Different-Phenotype (%)” value [9] was 16% and the “Total Cell Count” value [9] was 293. For the same compound, the “Population Apoptotic (%)” value [10] was 54%, the “Population Fragmented Nuclei (%)” value [10] was 14% and the “Population Healthy Nuclei (%)” value [10] was 70%. For the same compound, the “Population Hoechst High Intensity Objects (%)” value [10] was 6%, the “Population Membrane Permeable-Phenotype (%)” value [10] was 8% and the “Population Mitochondria Different-Phenotype (%)” value [10] was 18%. For the same compound, the “Population Mitotic Cells (%)” value [10] was 45%, the “Population Normal (%)” value [10] was 93% and the “Population Pyknosed Nuclei (%)” value [10] was 15%. For the same compound, the “Population Tubulin-Different-Phenotype (%)” value [10] was 12%, the “Total Cell Count” value [10] was 75 and the “Population Apoptotic (%)” value [11] was 70%. The “Population Fragmented Nuclei (%)” value [11] was 26%, the “Population Healthy Nuclei (%)” value [11] was 33% and the “Population Hoechst High Intensity Objects (%)” value [11] was 7%. The “Population Membrane Permeable-Phenotype (%)” value [11] was 58%, the “Population Mitochondria Different-Phenotype (%)” value [11] was 96% and the “Population Mitotic Cells (%)” value [11] was 29%. The “Population Normal (%)” value [11] was 92%, the “Population Pyknosed Nuclei (%)” value [11] was 39% and the “Population Tubulin-Different-Phenotype (%)” value [11] was 98%. The “Total Cell Count” value [11] was 176, the “Population Apoptotic (%)” value [12] was 91% and the “Population Fragmented Nuclei (%)” value [12] was 18%. For the same compound, the “Population Healthy Nuclei (%)” value [12] was 35%, the “Population Hoechst High Intensity Objects (%)” value [12] was 22% and the “Population Membrane Permeable-Phenotype (%)” value [12] was 78%. For the same compound, the “Population Mitochondria Different-Phenotype (%)” value [12] was 89%, the “Population Mitotic Cells (%)” value [12] was 8% and the “Population Normal (%)” value [12] was 77%. For the same compound, the “Population Pyknosed Nuclei (%)” value [12] was 45%, the “Population Tubulin-Different-Phenotype (%)” value [12] was 94% and the “Total Cell Count” value [12] was 68.

From ChEMBL document CHEMBL4689842, “EUbOPEN Chemogenomics Library wave 1” (2021)
